# Data taken from ChEMBL document CHEMBL4342513, “Implementation of the CYP Index for the Design of Selective Tryptophan-2,3-dioxygenase Inhibitors” (ACS Med Chem Lett, 2020).
# Columns and labels:
# [1] = Clearance in mouse liver microsomes; format: ADME, Microsome
# Outline: (§1)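 Clearance was measured in liver microsome incubations from human, rat and mouse. It is expressed as scaled clearance in mL/min/kg.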
# [2] = Clearance in human liver microsomes; format: ADME, Microsome; outline: as §1
# Homo sapiens [3] = species: Homo sapiens; test: Selectivity index, ratio of EC50 for inhibition of IDO1 in human A172 cells in presence of IFNgamma to EC50 for inhibition of TDO in human SW48 cells; format: cell-based
# [4] = biological target: T1, Tryptophan 2,3-dioxygenase (Homo sapiens, UniProt P48775); test: Inhibition of TDO in human SW48 cells after 24 hrs by NFK green reagent based assay; format: cell-based
# [5] = biological target: Indoleamine 2,3-dioxygenase 1 (Homo sapiens, UniProt P14902); test: Inhibition of IDO1 in human A172 cells after 24 hrs in presence of IFNgamma by NFK green reagent based assay; format: cell-based
# [6] = Lipophilicity, log D of compound at pH 7.4; format: physicochemical; details: buffer
# [7] = Clearance in rat liver microsomes; format: ADME, Microsome; outline: as §1
# Homo sapiens [8] = species: Homo sapiens; test: Selectivity index, ratio of IC50 for inhibition of CYP3A4 (unknown origin) to EC50 for inhibition of EC50 for inhibition of TDO in human SW48 cells; format: cell-based
# Cytochrome P450 3A4 = Cytochrome P450 3A4 (Homo sapiens, UniProt P08684); test: Inhibition of CYP3A4 (unknown origin); format: ADME
# [9] = biological target: T1, Tryptophan 2,3-dioxygenase; test: Inhibition of TDO (unknown origin)
# [10] = Volume of distribution at steady state in mouse; format: ADME, organism-based; details: in vivo, read-out: Vdss
# [11] = Unbound clearance in mouse plasma; format: ADME, cell-free
# [12] = Oral bioavailability in mouse at 1 mg/kg dosed as cassette formulation; format: ADME, organism-based; details: in vivo
# [13] = Half life in mouse; format: ADME, organism-based; details: in vivo
# [14] = Clearance in iv dosed mouse plasma; format: ADME, organism-based
# Outline: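 Compounds were given to mice as discrete (single-compound) intravenous doses. Plasma clearance (CLp) is expressed in mL/min/kg.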
# [15] = AUC (infinity) in mouse; format: ADME, organism-based; design: time infinity; details: in vivo
# [16] = Kinetic solubility of compound; format: physicochemical; details: read-out: Kinetic_solubility
# [17] = Oral bioavailability in mouse at 5 mg/kg; format: ADME, organism-based; details: in vivo
# [18] = Protein binding in mouse plasma assessed as unbound fraction; format: ADME, cell-free
# [19] = Apparent permeability across apical to basolateral side in MDCK cells; format: ADME, cell-based, Canis lupus familiaris; details: dog
# [20] = biological target: T1, Tryptophan 2,3-dioxygenase; test: Inhibition of recombinant human TDO using L-tryptophan as substrate preincubated for 5 mins followed by substrate addition and measured after 15 mins by RapidFire-Mass spectrometry
# [21] = Cmax in mouse at 100 mg/kg; format: ADME, organism-based; design: dose 100 mg/kg; details: in vivo
# Mus musculus [22] = test: In vivo inhibition of TDO in mouse assessed as blood tryptophan levels by measuring AUC at 10 mg/kg (reference value: 570 microM.hr); format: functional, organism-based
# Outline: (§2)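 Mouse pharmacodynamic study with escalating doses up to 100 mg/kg and a vehicle-treated comparison group. Blood tryptophan concentration was followed over time.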
# [23] = AUC (infinity) in mouse at 100 mg/kg; format: ADME, organism-based; design: dose 100 mg/kg, time infinity; details: in vivo
# Mus musculus [24] = test: In vivo inhibition of TDO in mouse assessed as blood tryptophan levels by measuring AUC at 30 mg/kg (reference value: 570 microM.hr); format: functional, organism-based; outline: as §2
# [25] = AUC (infinity) in mouse at 10 mg/kg; format: ADME, organism-based; design: dose 10 mg/kg, time infinity; details: in vivo
# [26] = AUC (infinity) in mouse at 30 mg/kg; format: ADME, organism-based; design: dose 30 mg/kg, time infinity; details: in vivo
# Mus musculus [27] = test: In vivo inhibition of TDO in mouse assessed as blood tryptophan levels by measuring Cmax at 100 mg/kg (reference value: 340 microM); format: functional, organism-based; design: dose 100 mg/kg; outline: as §2
# Mus musculus [28] = test: In vivo inhibition of TDO in mouse assessed as blood tryptophan levels by measuring Cmax at 10 mg/kg (reference value: 340 microM); format: functional, organism-based; design: dose 10 mg/kg; outline: as §2
# [29] = Cmax in mouse at 10 mg/kg; format: ADME, organism-based; design: dose 10 mg/kg; details: in vivo
# Mus musculus [30] = test: In vivo inhibition of TDO in mouse assessed as blood tryptophan levels by measuring Cmax at 30 mg/kg (reference value: 340 microM); format: functional, organism-based; design: dose 30 mg/kg; outline: as §2
# Mus musculus [31] = test: In vivo inhibition of TDO in mouse assessed as blood tryptophan levels by measuring AUC at 100 mg/kg (reference value: 570 microM.hr); format: functional, organism-based; outline: as §2
# [32] = Cmax in mouse at 30 mg/kg; format: ADME, organism-based; design: dose 30 mg/kg; details: in vivo
# Sequence of Cytochrome P450 3A4 (P08684 whole entry): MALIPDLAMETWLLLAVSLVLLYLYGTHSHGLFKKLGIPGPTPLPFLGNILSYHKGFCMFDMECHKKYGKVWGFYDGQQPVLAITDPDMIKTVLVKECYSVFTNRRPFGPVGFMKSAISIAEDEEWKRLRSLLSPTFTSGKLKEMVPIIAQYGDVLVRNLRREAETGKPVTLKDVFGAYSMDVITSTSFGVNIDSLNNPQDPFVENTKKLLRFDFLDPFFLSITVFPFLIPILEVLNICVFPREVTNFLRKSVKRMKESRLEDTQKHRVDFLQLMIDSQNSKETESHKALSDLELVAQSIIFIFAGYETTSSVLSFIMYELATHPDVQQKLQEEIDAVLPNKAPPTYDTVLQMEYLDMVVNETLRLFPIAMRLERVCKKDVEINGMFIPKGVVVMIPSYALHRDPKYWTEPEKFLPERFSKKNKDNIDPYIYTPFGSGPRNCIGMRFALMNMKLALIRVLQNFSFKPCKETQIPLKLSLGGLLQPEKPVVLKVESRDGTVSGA
# T1 sequence (P48775 whole entry): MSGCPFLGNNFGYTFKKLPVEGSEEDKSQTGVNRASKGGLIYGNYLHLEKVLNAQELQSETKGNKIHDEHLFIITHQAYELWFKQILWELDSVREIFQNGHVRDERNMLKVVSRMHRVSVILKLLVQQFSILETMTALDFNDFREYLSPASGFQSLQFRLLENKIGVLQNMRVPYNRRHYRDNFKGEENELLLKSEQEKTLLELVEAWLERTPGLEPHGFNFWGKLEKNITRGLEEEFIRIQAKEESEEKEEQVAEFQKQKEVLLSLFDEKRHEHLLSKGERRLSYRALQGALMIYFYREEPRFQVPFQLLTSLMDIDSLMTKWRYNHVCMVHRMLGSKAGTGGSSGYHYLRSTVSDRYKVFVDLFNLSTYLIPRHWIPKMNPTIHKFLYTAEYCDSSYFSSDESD
# Sequence of Indoleamine 2,3-dioxygenase 1 (P14902 whole entry): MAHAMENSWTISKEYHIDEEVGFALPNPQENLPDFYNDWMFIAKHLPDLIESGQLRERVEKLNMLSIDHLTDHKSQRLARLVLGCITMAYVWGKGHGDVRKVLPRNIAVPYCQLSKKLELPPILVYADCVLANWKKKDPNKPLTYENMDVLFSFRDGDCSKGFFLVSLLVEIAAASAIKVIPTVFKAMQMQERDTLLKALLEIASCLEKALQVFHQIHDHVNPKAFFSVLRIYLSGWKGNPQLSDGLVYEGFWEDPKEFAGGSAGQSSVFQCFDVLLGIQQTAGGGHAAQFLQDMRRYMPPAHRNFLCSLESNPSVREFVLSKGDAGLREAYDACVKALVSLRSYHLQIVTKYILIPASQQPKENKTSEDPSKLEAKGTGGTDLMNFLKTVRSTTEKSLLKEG
smiles,measurement,setting,value
O[C@@H]1CCCC[C@H]1[C@H]1c2ccccc2-c2cncn21,CLhep predicted,[1],62 mL/min/kg
same,CLhep predicted,[2],9.7 mL/min/kg
same,Ratio EC50,Homo sapiens [3],14
same,EC50,[4],50 nM
same,EC50,[5],720 nM
same,logD,[6],2.7
same,CLhep predicted,[7],37 mL/min/kg
O[C@@H]1c2ccccc2CC[C@H]1[C@H]1c2ccccc2-c2cncn21,CLhep predicted,[1],75 mL/min/kg
same,CLhep predicted,[2],11 mL/min/kg
same,EC50,[5],240 nM
same,CLhep predicted,[7],47 mL/min/kg
CP(C)(=O)c1ccc2c(c1)[C@@H](O)[C@H]([C@H]1c3ccccc3-c3cncn31)CC2,Ratio IC50/EC50,Homo sapiens [8],12
same,CLhep predicted,[1],39 mL/min/kg
same,CLhep predicted,[2],< 3.9 mL/min/kg
same,IC50,Cytochrome P450 3A4,1600 nM
same,Ratio EC50,Homo sapiens [3],77
same,EC50,[4],130 nM
same,EC50,[5],10000 nM
same,CLhep predicted,[7],19 mL/min/kg
NS(=O)(=O)NCCNc1nonc1C(=NO)Nc1ccc(F)c(Br)c1 [EPACADOSTAT],IC50,[9],> 10000 nM
C[C@H]([C@H](O)c1ccccc1)[C@H]1c2ccccc2-c2cncn21,EC50,[4],≤ 32 nM
CC(=O)N1CC[C@@H]([C@H]2c3ccccc3-c3cncn32)[C@H](O)C1,Ratio EC50,Homo sapiens [3],> 8
same,EC50,[4],3000 nM
same,EC50,[5],> 25000 nM
same,logD,[6],1.1
C[C@H]([C@H](O)C1CCCCC1)[C@H]1c2ccccc2-c2cncn21,CLhep predicted,[1],75 mL/min/kg
same,CLhep predicted,[2],16 mL/min/kg
same,Ratio EC50,Homo sapiens [3],11
same,EC50,[4],62 nM
same,EC50,[5],670 nM
same,logD,[6],3.9
same,CLhep predicted,[7],42 mL/min/kg
O=C1CC(c2c[nH]c3ccc(F)cc23)C(=O)N1 (stereo not drawn) [PF-06840003],IC50,[9],> 10000 nM
CS(=O)(=O)c1ccc2c(c1)CC[C@@H]([C@H]1c3ccccc3-c3cncn31)[C@@H]2O,Ratio IC50/EC50,Homo sapiens [8],43
same,CLhep predicted,[1],81 mL/min/kg
same,CLhep predicted,[2],6.9 mL/min/kg
same,IC50,Cytochrome P450 3A4,2800 nM
same,Ratio EC50,Homo sapiens [3],20
same,EC50,[4],65 nM
same,EC50,[5],1300 nM
same,CLhep predicted,[7],46 mL/min/kg
O[C@@H]1c2ccnn2CC[C@H]1[C@H]1c2ccccc2-c2cncn21,Ratio IC50/EC50,Homo sapiens [8],> 77
same,Vd,[10],1.1 L/kg
same,CL free,[11],310 mL/min/kg
same,bioavailability,[12],140%
same,CLhep predicted,[1],45 mL/min/kg
same,half-life,[13],46.8 min
same,CLhep predicted,[2],< 3.9 mL/min/kg
same,clearance,[14],28 mL/min/kg
same,IC50,Cytochrome P450 3A4,> 10000 nM
same,Ratio EC50,Homo sapiens [3],35
same,EC50,[4],130 nM
same,AUC(0-inf),[15],0.81 µM·h
same,solubility kinetic,[16],149 µM
same,CLhep predicted,[7],37 mL/min/kg
same,bioavailability,[17],70%
same,fraction unbound,[18],0.09
same,Papp A→B,[19],13 ×10⁻⁶ cm/s
CC(C)([C@H](O)c1ncco1)[C@H]1c2ccccc2-c2cncn21,Ratio IC50/EC50,Homo sapiens [8],< 2
same,EC50,[4],71 nM
same,logD,[6],2.3
O[C@@H]1c2ccncc2CC[C@H]1[C@H]1c2ccccc2-c2cncn21,Ratio IC50/EC50,Homo sapiens [8],< 2
same,CLhep predicted,[1],67 mL/min/kg
same,CLhep predicted,[2],11 mL/min/kg
same,IC50,Cytochrome P450 3A4,< 100 nM
same,Ratio EC50,Homo sapiens [3],17
same,EC50,[5],800 nM
same,CLhep predicted,[7],46 mL/min/kg
O[C@@H]1CCOC[C@H]1[C@H]1c2ccccc2-c2cncn21,Ratio IC50/EC50,Homo sapiens [8],3.1
same,IC50,Cytochrome P450 3A4,650 nM
same,Ratio EC50,Homo sapiens [3],14
same,EC50,[5],2900 nM
same,logD,[6],1.5
OCCC1c2ccccc2-c2cnsc21 (stereo not drawn),IC50,[20],7000 nM
N#Cc1ccc2c(c1)[C@@H](O)[C@H]([C@H]1c3ccccc3-c3cncn31)CC2,Ratio IC50/EC50,Homo sapiens [8],55
same,CLhep predicted,[1],79 mL/min/kg
same,CLhep predicted,[2],14 mL/min/kg
same,IC50,Cytochrome P450 3A4,3300 nM
same,Ratio EC50,Homo sapiens [3],12
same,EC50,[4],60 nM
same,EC50,[5],690 nM
same,CLhep predicted,[7],44 mL/min/kg
same,Papp A→B,[19],1.7 ×10⁻⁶ cm/s
c1ccc2c(c1)-c1cncn1[C@H]2C1CCCCC1,CLhep predicted,[1],74 mL/min/kg
same,CLhep predicted,[2],15 mL/min/kg
same,Ratio EC50,Homo sapiens [3],13
same,logD,[6],3.7
same,CLhep predicted,[7],45 mL/min/kg
O[C@@H]1c2cnccc2CC[C@H]1[C@H]1c2ccccc2-c2cncn21,Cmax,[21],70 µM
same,AUC,Mus musculus [22],139000 ng·h/mL
same,AUC(0-inf),[23],210 µM·h
same,Ratio IC50/EC50,Homo sapiens [8],48
same,Vd,[10],1.4 L/kg
same,AUC,Mus musculus [24],229000 ng·h/mL
same,CL free,[11],410 mL/min/kg
same,AUC(0-inf),[25],5 µM·h
same,AUC(0-inf),[26],35 µM·h
same,bioavailability,[12],68%
same,CLhep predicted,[1],71 mL/min/kg
same,half-life,[13],37.2 min
same,Cmax,Mus musculus [27],540 µM
same,CLhep predicted,[2],6.9 mL/min/kg
same,clearance,[14],29 mL/min/kg
same,IC50,Cytochrome P450 3A4,2400 nM
same,Ratio EC50,Homo sapiens [3],28
same,EC50,[4],50 nM
same,AUC(0-inf),[15],0.34 µM·h
same,Cmax,Mus musculus [28],420 µM
same,EC50,[5],1400 nM
same,Cmax,[29],4.1 µM
same,Cmax,Mus musculus [30],560 µM
same,solubility kinetic,[16],139 µM
same,CLhep predicted,[7],38 mL/min/kg
same,bioavailability,[17],78%
same,AUC,Mus musculus [31],404000 ng·h/mL
same,fraction unbound,[18],0.07
same,Cmax,[32],21.2 µM
same,Papp A→B,[19],11 ×10⁻⁶ cm/s
